# Measurements from different studies.
# Protocols differ between the studies behind these lines.
# Target: Tyrosine-protein kinase ZAP-70 (ZAP70, Homo sapiens, UniProt P43403)
# Sequence (P43403 1-619, as in one of the studies): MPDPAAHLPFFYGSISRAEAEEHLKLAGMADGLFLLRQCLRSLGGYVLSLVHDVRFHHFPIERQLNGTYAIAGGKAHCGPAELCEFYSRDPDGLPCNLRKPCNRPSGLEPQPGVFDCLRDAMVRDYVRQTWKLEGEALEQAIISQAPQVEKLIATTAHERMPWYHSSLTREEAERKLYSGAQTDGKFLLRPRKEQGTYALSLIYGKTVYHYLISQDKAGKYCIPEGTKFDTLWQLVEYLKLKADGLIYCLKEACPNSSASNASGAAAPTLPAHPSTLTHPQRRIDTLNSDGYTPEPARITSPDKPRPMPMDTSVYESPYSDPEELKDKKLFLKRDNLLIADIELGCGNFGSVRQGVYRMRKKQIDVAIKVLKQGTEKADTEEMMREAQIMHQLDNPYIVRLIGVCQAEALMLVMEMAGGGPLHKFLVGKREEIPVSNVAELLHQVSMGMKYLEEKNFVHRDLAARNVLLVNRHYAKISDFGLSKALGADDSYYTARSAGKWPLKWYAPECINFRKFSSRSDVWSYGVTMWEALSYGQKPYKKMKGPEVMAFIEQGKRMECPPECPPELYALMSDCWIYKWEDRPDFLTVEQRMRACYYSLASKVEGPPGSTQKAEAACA
SMILES,read-out,technique,tested at,remaining binding [%]
COc1ccnn2ncc(-c3ccnc(N(C)C)n3)c12,binding,,1 µM,86
O=C(Nc1c[nH]nc1C(=O)NC1CCNCC1)c1cc(F)cc(F)c1,binding,competition with immobilised ligand,1 µM,87
F[C@@H]1CCN(c2nccc(-c3cnn4ncccc34)n2)C1,binding,,1 µM,100
O=C(NCCCN1CCOCC1)c1ccc(Nc2ncc(Cl)c(-c3ccc(Cl)s3)n2)cc1,binding,competition with immobilised ligand,1 µM,88
COc1ncc2cc3ccccc3nc2c1C#N,cell-free assay,competition with immobilised ligand,5 µM,88
O=C(c1ccc(Nc2ncc(Cl)c(-c3cc4ccccc4s3)n2)cc1)N1CCC(N2CCCC2)CC1,binding,competition with immobilised ligand,1 µM,10
O=C(O)[C@@H]1[C@@H](Cn2nnc3ccccc3c2=O)CC[C@H]1C(=O)c1ccc(OCCC2CCOCC2)cc1,cell-free assay,competition with immobilised ligand,1 µM,99
FC(F)(F)Oc1cccc(-c2cnc3ccc(-c4ccncc4)nn23)c1,binding,competition with immobilised ligand,5 µM,69
O=C(NCc1ncc(C(F)(F)F)cc1Cl)c1ccc2c(c1)C1(CCS(=O)(=O)CC1)[C@@H](C1CC1)N2S(=O)(=O)c1ccc(F)cc1,cell-free assay,competition with immobilised ligand,1 µM,72
CN(c1nccc(-c2cnn3ncccc23)n1)C1CC1,binding,,1 µM,100
C[C@@H]1CN(c2ccc3ncc(-c4ccc5[nH]nc(C6CC6)c5c4)n3n2)C[C@H](C)O1,binding,competition with immobilised ligand,50 nM,100
CNCc1ccccc1-c1csc([C@@H](C)Nc2nc(C)nc3cc(OC)c(OC)cc23)c1,cell-free assay,competition with immobilised ligand,1 µM,87
Cc1cnn2ncc(-c3ccnc(N(C)C)n3)c2c1,binding,,1 µM,100
O=C(c1ccc(Nc2ncc(Cl)c(-c3ccc(Cl)s3)n2)cc1)N1CCC(N2CCCC2)CC1,binding,competition with immobilised ligand,1 µM,23
C=CC(=O)N1CCC(C(=O)NCC(=O)N2CCN(c3nc(-c4cnc(N)nc4C(F)F)nc(N4CCOCC4)n3)CC2)CC1,binding,competition with immobilised ligand,1 µM,100
CN(C)c1ncnc(-c2ccc3nc(Nc4cc(CN5CCN(C(=O)CC(F)(F)F)CC5)ccn4)[nH]c3c2)c1Cl,cell-free assay,competition with immobilised ligand,1 µM,100
COc1cnc(Nc2cccc(S(N)(=O)=O)c2)nc1N1CCN(c2ccccc2)CC1,binding,competition with immobilised ligand,1 µM,84
C[C@@H](c1cccc(C#N)c1)n1cc(Cl)cc(C(N)=O)c1=N,cell-free assay,competition with immobilised ligand,1 µM,84
Nc1ncc2c(n1)-c1c([nH]c3ccc(C#CC4CC4)cc13)CCCC2,binding,competition with immobilised ligand,1 µM,92
N[C@H]1CCN(c2nccc(-c3cnn4ncccc34)n2)C1,binding,,1 µM,100
CS(=O)(=O)NCC[C@H](NC(=O)c1cncc2c1cnn2-c1ccc(F)cc1)c1ccnc(S(C)(=O)=O)c1,cell-free assay,competition with immobilised ligand,1 µM,80
C[C@@H]1CCN(c2nccc(-c3cnn4ncccc34)n2)C1,binding,,1 µM,75
c1cncc(-c2cccc(Nc3nccc(NC4CCCCC4)n3)c2)c1,binding,competition with immobilised ligand,10 µM,91
Cc1cc(-n2nc(Cc3cc(F)cc(C(F)(F)F)c3)nc2C)ccc1C(N)=O,cell-free assay,competition with immobilised ligand,1 µM,82
CN(C)c1nccc(-c2cnc3ncccn23)n1,binding,,1 µM,90
